Assay results: ChEMBL document CHEMBL3826935, “Synthesis and Pharmacology of (Pyridin-2-yl)methanol Derivatives as Novel and Selective Transient Receptor Potential Vanilloid 3 Antagonists” (J Med Chem, 2016)

Columns and labels:
Rattus norvegicus [1] = experiment: Toxicity in chronic constriction injury Sprague-Dawley rat model of neuropathic pain assessed as overt impairments at 10 to 100 mg/kg, po; format: organism-based; conditions: in vivo
[2] = Volume of distribution at steady state in rat at 1 mg/kg, iv or 2 mg/kg, po; format: ADME, organism-based; conditions: in vivo, read-out: Vdss
Summary of the method: (§1)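 Rat pharmacokinetics: iv dose 1 mg/kg; po dose 1 or 2 mg/kg depending on compound. AUC taken over 0–8 h. Unbound parameters calculated using plasma free fraction.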

[3] = biological target: T1, Transient receptor potential cation channel subfamily V member 3 (Homo sapiens, UniProt Q8NET8); experiment: Antagonist activity at human TRPV3 expressed in recombinant HEK293 cells assessed as inhibition of 2-APB induced currents by patch-clamp electrophysiological assay; format: cell-based
T1 sequence (Q8NET8 whole entry): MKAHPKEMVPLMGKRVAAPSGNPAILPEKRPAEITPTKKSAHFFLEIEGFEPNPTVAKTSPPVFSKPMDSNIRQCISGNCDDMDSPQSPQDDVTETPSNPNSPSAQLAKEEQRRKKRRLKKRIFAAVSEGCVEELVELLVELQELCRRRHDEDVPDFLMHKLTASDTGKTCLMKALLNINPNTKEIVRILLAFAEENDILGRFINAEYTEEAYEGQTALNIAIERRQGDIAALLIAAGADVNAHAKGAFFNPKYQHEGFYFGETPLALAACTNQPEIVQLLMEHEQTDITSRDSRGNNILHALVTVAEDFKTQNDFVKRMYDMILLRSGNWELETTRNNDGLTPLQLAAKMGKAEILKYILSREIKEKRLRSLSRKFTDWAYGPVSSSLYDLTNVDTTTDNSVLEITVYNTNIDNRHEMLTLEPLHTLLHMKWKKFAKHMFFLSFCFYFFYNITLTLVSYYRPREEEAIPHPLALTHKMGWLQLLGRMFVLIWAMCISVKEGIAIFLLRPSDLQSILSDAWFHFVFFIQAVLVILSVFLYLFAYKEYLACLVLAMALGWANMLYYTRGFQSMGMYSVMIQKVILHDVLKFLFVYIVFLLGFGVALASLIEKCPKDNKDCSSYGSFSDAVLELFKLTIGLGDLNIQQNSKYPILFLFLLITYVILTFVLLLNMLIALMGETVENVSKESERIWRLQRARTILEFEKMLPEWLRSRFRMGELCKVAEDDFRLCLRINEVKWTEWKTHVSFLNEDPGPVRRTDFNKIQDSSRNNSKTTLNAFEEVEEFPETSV

Rattus norvegicus [4] = experiment: Antiallodynic activity in po dosed chronic constriction injury Sprague-Dawley rat model of neuropathic pain assessed as attenuation of mechanical allodynia induced by von Frey hair stimulation to the ipsilateral hind paw; format: functional, organism-based
Summary of the method: (§2)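 Rat neuropathic pain models dosed orally. Mechanical allodynia measured by von Frey stimulation of the injured ipsilateral paw, with a 15 g threshold taken as maximal possible effect and results expressed as %MPE. Vehicle 10% DMSO in PEG; n = 6 per group.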

[5] = biological target: T2, Transient receptor potential cation channel subfamily V member 3 (Homo sapiens) (UniProt Q8NET8); experiment: Antagonist activity at human TRPV3 expressed in recombinant HEK293 cells assessed as free plasma level adjusted concentration for inhibition of 2-APB induced calcium flux by FLIPR analysis; format: cell-based
T2 sequence (whole entry): T1 sequence (Q8NET8 whole entry)
Summary of the method: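 FLIPR Kb from the 2-APB (60 µM final) Ca2+ flux assay in human TRPV3 HEK293 cells, converted to an unbound value using the measured free fraction in plasma.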

Liver microsome = experiment: Unbound intrinsic clearance in rat liver microsomes after 5 hrs by LC-MS/MS analysis; format: ADME
Summary of the method: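 Microsomal stability run in an automated high-throughput plate format. Intrinsic clearance corrected for nonspecific microsomal binding using measured unbound fraction (fu,mic), reported as unbound Clint in L/h/kg.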

Rattus norvegicus [6] = experiment: Toxicity in chronic constriction injury Sprague-Dawley rat model of neuropathic pain assessed as behavioral changes at 10 to 100 mg/kg, po; format: organism-based; conditions: in vivo
[7] = biological target: Voltage-dependent T-type calcium channel subunit alpha-1H (Homo sapiens) (UniProt O95180); experiment: Binding affinity to Cav3.2 (unknown origin) at 10 uM
Summary of the method: (§3)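 Selectivity screen at 10 µM across CEREP and internal target panels. Readout is percent binding, with 50% as the threshold.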

[8] = […] plasma clearance in rat at 1 mg/kg, iv; format: ADME, organism-based; conditions: read-out: CL free (converted); summary of the method: as §1
[9] = Fraction unbound in human plasma; format: ADME, cell-free
[10] = Ratio of drug level in plasma to brain in Sprague-Dawley rat; format: ADME, cell-free; conditions: in vivo
[11] = biological target: Voltage-dependent N-type calcium channel subunit alpha-1B (Homo sapiens) (UniProt Q00975); experiment: Binding affinity to Cav2.2 (unknown origin) at 10 uM; summary of the method: as §3
[12] = Total plasma clearance in rat at 1 mg/kg, iv; format: ADME, organism-based; summary of the method: as §1
[13] = biological target: Sodium channel protein type 9 subunit alpha (Homo sapiens) (UniProt Q15858); experiment: Binding affinity to Nav1.7 (unknown origin) at 10 uM; summary of the method: as §3
Rattus norvegicus [14] = experiment: Unbound AUC(0 to 8 hrs) in rat at 2 mg/kg, po; format: ADME, organism-based; conditions: in vivo; summary of the method: as §1
Rattus norvegicus [15] = experiment: Toxicity in Sprague-Dawley rat reserpine model of central pain assessed as behavioral changes at 10 to 100 mg/kg, po; format: organism-based; conditions: in vivo
[16] = biological target: Voltage-gated inwardly rectifying potassium channel KCNH2 (Homo sapiens, UniProt Q12809); experiment: Binding affinity to human ERG at 10 uM; summary of the method: as §3
Rattus norvegicus [17] = species: Rattus norvegicus; experiment: Cardiotoxicity in rat assessed as increase in cardiac contractility at plasma concentration of 4.7 ug/ml; format: toxicity, organism-based
Rattus norvegicus [18] = experiment: Antiallodynic activity in po dosed sciatic nerve ligation Sprague-Dawley rat model of neuropathic pain assessed as attenuation of mechanical allodynia induced by von Frey hair stimulation to the ipsilateral hind paw; format: functional, organism-based; summary of the method: as §2
Rattus norvegicus [19] = experiment: Toxicity in sciatic nerve ligation Sprague-Dawley rat model of neuropathic pain assessed as behavioral changes at 10 to 100 mg/kg, po; format: organism-based; conditions: in vivo
Rattus norvegicus [20] = experiment: Antiallodynic activity in Sprague-Dawley rat reserpine model of central pain assessed as increase in reserpine induced muscle pressure threshold at 10 to 100 mg/kg, po measured at 1 hr post dosing; format: functional, organism-based
[21] = biological target: Voltage-dependent L-type calcium channel subunit alpha-1C (Homo sapiens, UniProt Q13936); experiment: Binding affinity to Cav1.2 (unknown origin) at 10 uM; summary of the method: as §3
Rattus norvegicus [22] = experiment: Toxicity in Sprague-Dawley rat reserpine model of central pain assessed as overt impairments at 10 to 100 mg/kg, po; format: organism-based; conditions: in vivo
[23] = biological target: Transient receptor potential cation channel subfamily V member 1 (Homo sapiens) (UniProt Q8NER1); experiment: Binding affinity to TRPV1 (unknown origin) at 10 uM; summary of the method: as §3
Rattus norvegicus [24] = experiment: Toxicity in sciatic nerve ligation Sprague-Dawley rat model of neuropathic pain assessed as overt impairments at 10 to 100 mg/kg, po; format: organism-based; conditions: in vivo
[25] = biological target: Sodium channel protein type 10 subunit alpha (Homo sapiens) (UniProt Q9Y5Y9); experiment: Binding affinity to Nav1.8 (unknown origin) at 10 uM; summary of the method: as §3
[26] = AUC(0 to 8 hrs) in rat at 2 mg/kg, po; format: ADME, organism-based; design: time < 6 hr, dose 2 mg/kg, route oral; conditions: in vivo; summary of the method: as §1
[27] = Half life in rat at 1 mg/kg, iv; format: ADME, organism-based; conditions: in vivo; summary of the method: as §1
[28] = biological target: T2, Transient receptor potential cation channel subfamily V member 3 (Homo sapiens); experiment: Binding affinity to TRPV3 (unknown origin) at 10 uM

Sequence of Voltage-dependent L-type calcium channel subunit alpha-1C (Q13936 whole entry): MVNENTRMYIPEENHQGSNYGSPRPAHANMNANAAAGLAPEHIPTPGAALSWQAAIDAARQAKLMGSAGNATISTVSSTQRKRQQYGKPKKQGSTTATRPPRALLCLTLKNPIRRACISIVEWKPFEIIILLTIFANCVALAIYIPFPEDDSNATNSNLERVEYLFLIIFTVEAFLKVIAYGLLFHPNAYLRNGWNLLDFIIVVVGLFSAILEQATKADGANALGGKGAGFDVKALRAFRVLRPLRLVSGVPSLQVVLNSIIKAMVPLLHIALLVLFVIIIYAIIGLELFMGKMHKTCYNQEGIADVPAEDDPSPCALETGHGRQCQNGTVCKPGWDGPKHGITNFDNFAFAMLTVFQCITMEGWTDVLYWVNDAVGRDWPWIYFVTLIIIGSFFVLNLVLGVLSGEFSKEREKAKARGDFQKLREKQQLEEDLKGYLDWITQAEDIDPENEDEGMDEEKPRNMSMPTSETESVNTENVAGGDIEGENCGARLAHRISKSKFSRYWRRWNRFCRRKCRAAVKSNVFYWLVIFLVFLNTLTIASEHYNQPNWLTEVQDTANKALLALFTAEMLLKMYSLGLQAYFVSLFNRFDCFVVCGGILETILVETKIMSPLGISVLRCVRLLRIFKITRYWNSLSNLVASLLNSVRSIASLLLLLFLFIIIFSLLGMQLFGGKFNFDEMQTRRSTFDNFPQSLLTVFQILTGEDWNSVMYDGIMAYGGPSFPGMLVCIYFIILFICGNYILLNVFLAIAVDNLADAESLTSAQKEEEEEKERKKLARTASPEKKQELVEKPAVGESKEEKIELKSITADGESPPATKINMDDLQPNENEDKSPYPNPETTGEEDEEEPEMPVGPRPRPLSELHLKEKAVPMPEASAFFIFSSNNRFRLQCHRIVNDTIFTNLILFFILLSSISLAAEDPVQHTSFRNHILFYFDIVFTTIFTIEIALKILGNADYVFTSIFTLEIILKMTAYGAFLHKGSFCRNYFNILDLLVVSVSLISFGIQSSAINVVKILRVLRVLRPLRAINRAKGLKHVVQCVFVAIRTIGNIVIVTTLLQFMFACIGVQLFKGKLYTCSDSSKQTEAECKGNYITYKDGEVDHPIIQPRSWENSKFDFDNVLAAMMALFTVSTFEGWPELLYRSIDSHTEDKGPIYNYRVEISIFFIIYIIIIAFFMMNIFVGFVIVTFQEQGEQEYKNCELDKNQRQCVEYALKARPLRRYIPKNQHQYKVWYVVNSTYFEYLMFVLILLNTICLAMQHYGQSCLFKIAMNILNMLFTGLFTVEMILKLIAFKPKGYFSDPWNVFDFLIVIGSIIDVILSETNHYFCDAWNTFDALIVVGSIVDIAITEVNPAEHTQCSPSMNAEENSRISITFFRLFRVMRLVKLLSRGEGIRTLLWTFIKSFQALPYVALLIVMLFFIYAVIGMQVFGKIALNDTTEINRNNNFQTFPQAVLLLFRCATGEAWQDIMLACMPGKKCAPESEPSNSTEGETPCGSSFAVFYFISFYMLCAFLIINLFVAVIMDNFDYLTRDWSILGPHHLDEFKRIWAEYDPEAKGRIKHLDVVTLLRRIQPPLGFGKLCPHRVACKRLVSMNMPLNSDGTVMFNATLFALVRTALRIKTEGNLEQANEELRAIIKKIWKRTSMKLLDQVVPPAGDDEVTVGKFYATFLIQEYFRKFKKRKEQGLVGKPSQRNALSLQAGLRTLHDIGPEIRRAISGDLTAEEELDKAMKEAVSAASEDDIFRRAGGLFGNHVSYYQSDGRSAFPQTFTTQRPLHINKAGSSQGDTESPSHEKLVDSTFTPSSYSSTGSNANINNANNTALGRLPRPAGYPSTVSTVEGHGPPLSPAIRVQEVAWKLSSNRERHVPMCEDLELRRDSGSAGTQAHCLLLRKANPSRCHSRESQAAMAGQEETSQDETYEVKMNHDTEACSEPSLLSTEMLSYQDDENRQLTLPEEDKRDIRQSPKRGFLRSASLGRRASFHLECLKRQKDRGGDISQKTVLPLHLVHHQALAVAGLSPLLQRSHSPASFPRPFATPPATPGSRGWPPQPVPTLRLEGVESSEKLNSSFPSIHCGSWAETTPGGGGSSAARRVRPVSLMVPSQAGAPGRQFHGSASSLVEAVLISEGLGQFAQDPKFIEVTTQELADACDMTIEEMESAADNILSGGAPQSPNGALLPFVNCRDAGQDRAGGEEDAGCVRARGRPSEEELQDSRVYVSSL
Sequence of Voltage-dependent N-type calcium channel subunit alpha-1B (Homo sapiens) (Q00975 whole entry, looked up): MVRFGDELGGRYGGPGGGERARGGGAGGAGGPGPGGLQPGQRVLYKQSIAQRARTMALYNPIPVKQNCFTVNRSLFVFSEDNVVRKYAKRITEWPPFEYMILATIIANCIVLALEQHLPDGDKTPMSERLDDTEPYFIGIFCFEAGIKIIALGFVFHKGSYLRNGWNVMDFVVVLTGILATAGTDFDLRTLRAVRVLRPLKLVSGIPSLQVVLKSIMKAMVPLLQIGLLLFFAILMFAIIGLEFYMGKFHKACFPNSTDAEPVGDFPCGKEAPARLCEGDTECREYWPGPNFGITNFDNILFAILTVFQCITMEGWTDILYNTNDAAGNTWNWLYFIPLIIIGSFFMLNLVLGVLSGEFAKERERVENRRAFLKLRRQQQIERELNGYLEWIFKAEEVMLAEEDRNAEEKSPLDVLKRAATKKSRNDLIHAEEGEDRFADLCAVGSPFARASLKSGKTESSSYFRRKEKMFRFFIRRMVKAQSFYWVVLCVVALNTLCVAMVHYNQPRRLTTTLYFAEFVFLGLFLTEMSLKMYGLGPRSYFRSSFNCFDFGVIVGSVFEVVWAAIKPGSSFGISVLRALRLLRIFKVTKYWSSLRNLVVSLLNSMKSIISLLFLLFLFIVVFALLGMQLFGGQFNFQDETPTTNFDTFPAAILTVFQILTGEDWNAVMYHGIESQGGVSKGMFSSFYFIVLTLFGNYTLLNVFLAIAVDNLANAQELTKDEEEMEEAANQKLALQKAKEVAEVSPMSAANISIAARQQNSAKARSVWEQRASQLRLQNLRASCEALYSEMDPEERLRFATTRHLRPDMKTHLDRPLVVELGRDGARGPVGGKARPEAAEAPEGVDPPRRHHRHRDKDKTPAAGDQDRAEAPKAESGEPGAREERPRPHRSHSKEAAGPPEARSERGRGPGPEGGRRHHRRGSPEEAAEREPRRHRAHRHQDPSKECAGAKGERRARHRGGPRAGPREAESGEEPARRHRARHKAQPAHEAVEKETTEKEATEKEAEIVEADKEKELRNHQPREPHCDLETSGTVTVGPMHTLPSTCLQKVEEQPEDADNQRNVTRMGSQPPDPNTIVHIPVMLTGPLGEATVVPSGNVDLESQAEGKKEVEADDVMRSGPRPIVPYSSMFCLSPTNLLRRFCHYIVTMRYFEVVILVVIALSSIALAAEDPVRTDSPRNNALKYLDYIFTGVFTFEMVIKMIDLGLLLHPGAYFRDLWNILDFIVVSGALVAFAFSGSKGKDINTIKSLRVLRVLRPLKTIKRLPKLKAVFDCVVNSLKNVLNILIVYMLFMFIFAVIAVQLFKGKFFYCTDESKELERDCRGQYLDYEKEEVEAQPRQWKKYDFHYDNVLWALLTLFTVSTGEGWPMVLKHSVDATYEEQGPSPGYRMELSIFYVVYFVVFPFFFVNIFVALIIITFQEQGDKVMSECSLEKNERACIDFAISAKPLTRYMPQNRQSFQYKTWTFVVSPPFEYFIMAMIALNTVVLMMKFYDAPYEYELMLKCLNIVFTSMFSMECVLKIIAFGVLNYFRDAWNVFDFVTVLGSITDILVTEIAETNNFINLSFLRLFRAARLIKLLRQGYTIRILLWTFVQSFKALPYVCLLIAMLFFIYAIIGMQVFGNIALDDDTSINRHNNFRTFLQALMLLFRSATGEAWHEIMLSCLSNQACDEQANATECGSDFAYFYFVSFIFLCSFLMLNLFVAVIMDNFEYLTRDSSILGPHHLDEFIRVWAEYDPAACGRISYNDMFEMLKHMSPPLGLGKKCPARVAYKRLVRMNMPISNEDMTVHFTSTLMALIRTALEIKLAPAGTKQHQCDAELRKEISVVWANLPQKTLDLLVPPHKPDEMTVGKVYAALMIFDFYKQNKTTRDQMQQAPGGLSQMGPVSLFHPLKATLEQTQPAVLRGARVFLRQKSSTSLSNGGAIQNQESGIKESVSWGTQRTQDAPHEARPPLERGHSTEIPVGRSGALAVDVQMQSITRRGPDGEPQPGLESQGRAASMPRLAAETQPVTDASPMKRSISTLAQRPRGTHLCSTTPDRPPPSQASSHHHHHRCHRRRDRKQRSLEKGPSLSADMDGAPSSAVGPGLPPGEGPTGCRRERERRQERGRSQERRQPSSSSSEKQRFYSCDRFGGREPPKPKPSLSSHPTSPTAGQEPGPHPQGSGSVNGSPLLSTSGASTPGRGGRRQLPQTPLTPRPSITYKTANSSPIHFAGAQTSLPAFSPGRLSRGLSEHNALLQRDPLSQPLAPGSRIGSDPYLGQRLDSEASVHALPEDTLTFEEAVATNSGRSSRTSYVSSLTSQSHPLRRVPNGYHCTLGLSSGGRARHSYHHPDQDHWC

Vd [2]: 1.4 L/kg
IC50 [3]: 380 nM
Kb [5]: 620 nM
CL free (Liver microsome): 100 mL/min/kg
Activity [7]: < 50%
clearance [8]: 41.7 mL/min/kg
fraction unbound [9]: 0.89
Ratio [10]: 1
Activity [11]: < 50%
clearance [12]: 26.7 mL/min/kg
Activity [13]: < 50%
fAUC (Rattus norvegicus [14]): 240 ng·h/mL
EC50 (Rattus norvegicus [18]): 11 µmol
Activity [23]: < 50%
Activity [25]: < 50%
AUC(0-t) at 6 h [26]: 380 ng·h/mL
half-life [27]: 30 min
Activity [28]: > 50%
SMILES: C[C@]1(O)C[C@](c2cc(C(F)(F)F)ccn2)([C@H](O)c2ccccn2)C1 (mixture of isomers)
Activity (Rattus norvegicus [1]): Non-toxic
Activity (Rattus norvegicus [4]): Dose-dependent effect
EC50 (Rattus norvegicus [4]): 11 µmol
Activity (Rattus norvegicus [6]): Non-toxic
Activity (Rattus norvegicus [15]): Non-toxic
Activity [16]: < 50%
Activity (Rattus norvegicus [17]): Non-toxic
Activity (Rattus norvegicus [18]): Dose-dependent effect
Activity (Rattus norvegicus [19]): Non-toxic
Activity (Rattus norvegicus [20]): Dose-dependent effect
Activity [21]: < 50%
Activity (Rattus norvegicus [22]): Non-toxic
Activity (Rattus norvegicus [24]): Non-toxic
